This is an account of results in paper PMC5363680 (Molecular Therapy. Nucleic Acids, 2017).

Series [1] has as its target Proteinase K (Parengyodontium album, UniProt P06873). The series can be described thus: Proteinase K degradation of CPP/siRNA complexes, PicoGreen read-out. The class given is in vitro ADME. Particulars: PF6 at MR10, same charge ratio as other CPPs.
For series [2], the system named is U87 cells. As to the kind of experiment: LDH leakage. It counts as cell-based, human. Particulars: reduced serum media, 6 hr, complexes and free peptide at a higher concentration. The procedure, abridged: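 U87 cells grown 24 hr in serum-containing medium, then switched to serum-free conditions: medium removed and complexes or free peptide added, diluted 1:10 in medium. Controls were untreated cells, 0.1% Triton X-100 and cell-free wells. After 6 hr at 37°C, 5% CO2, LDH activity (CytoTox-ONE) was measured per kit protocol and normalized to controls.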
(Release of lactate dehydrogenase indicates damage to the cell membrane.)

Series [3] deals with luc2 gene in U87 MG-luc2 cells. The series can be described thus: luc2 gene downregulation after CPP-mediated siRNA delivery. Particulars: MR30, 25 nM siRNA, 10% FBS media, 24 hr post treatment. It counts as cell-based, human.
In series [4] the target is proteinase (Parengyodontium album, UniProt P06873). As to the kind of experiment: Coincubation of CPP with proteinase, peptide fragments by UPLC. The class given is in vitro ADME. Particulars: coincubation of CPP with the enzyme, 2 hr at 37°C, data not shown.
Sequence of proteinase (P06873 106-384): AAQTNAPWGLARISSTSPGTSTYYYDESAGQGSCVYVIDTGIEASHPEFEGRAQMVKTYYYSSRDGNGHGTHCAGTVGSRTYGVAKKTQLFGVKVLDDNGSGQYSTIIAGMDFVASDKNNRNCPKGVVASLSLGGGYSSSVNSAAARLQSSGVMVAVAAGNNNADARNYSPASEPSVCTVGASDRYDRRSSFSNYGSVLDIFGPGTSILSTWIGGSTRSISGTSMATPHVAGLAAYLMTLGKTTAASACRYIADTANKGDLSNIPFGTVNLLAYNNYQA
In series [5] the test system is U87 cells. As to the kind of experiment: Neutral red lyso-toxicity assay, serum-free conditions. It counts as cell-based, human. Particulars: reduced serum media, 6 hr, CPP and CPP/siRNA complexes at higher concentrations. The procedure, abridged: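 U87 cells grown 24 hr in serum-containing medium, then medium replaced by complexes or peptide diluted 1:10 in reduced-serum medium. Controls were untreated cells, 10 μM chloroquine and cell-free wells. Neutral red dye added and incubated 6 hr at 37°C, 5% CO2. Cells then washed with PBS, detection solution added for 10 min, absorbance read at 540 nm and normalized to controls.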

Sequence of Proteinase K (P06873 106-384): as above

Turning to Stearyl-AGYLLGKINLKALAALAKKIL-NH2 [PF6], the “stability to proteinase, times higher than with other tested CPPs” value in series [1] was 10–20 times. Further, the LDH leakage result in series [2] was “led to LDH leakage”. Also, the “downregulation of luc2 gene at MR30” value in series [3] was 80%. In addition, the “degradation of CPP by the proteinase” value in series [4] is listed as “lack of a considerable increase of detectable peptide fragments”. For the same substance, the “Neutral red assay (lyso-toxicity)” value in series [5] was “showed toxic and/or buffering effects”.
